NPY1 pot ag – NPY-Y1 receptor potentiators or agonists, primary screen, cell-based; AID 1304, 2008; activation, % at 3.6 µM; Neuropeptide Y receptor type 1 (Homo sapiens), P25929; hit rate 0.37% among 220,000; NPY-Y1 expressing cells, potentiator/agonist activation; in the data active = activation above about 33%, passing the limit was not always enough;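 note: cells stimulated with NPY at EC10 then isoproterenol at EC100; 0% = low agonist plus stimulus and 100% = saturating agonist plus stimulus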
Target sequence (P25929 whole entry, looked up): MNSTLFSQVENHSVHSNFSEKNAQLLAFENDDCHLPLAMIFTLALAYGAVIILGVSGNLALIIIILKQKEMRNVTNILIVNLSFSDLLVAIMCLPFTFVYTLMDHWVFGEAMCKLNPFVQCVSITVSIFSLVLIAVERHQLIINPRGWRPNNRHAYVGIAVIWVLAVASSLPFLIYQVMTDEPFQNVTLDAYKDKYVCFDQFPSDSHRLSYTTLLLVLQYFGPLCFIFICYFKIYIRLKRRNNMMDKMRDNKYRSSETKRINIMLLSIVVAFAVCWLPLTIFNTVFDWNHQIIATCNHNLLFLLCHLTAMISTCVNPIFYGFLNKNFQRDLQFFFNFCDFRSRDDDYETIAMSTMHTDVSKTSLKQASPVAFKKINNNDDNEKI
NPY2 pot ag – NPY-Y2 potentiators or agonists, primary screen, cell-based | Neuropeptide Y receptor type 2 (Homo sapiens), P49146 | AID 1359, 2008 | hit rate 0.45% among 220,000 | cells expressing NPY-Y2, potentiator/agonist read-out | activation, % at 3.6 µM; in the data active = activation above about 27%;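 note: cells stimulated with NPY near EC25 plus isoproterenol at EC100; 0% = vehicle plus submaximal agonist and 100% = vehicle plus saturating agonist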
Target sequence (P49146 whole entry, looked up): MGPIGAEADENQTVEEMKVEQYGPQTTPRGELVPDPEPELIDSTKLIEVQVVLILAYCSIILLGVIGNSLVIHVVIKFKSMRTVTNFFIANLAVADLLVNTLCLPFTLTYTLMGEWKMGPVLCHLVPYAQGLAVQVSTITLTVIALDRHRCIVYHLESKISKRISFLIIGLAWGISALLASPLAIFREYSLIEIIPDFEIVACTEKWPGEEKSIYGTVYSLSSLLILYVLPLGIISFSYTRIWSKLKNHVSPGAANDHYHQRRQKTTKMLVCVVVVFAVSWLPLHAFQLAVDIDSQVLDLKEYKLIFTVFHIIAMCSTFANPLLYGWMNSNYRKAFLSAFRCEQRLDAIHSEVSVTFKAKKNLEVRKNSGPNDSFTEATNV
NPY Y2 blocker – NPY-Y2 receptor antagonists, primary screen, cell-based; inhibition, % at 2.7 µM; hit rate 0.99% among 140,000; NPY-Y2 expressing cells, antagonist mode; Neuropeptide Y receptor type 2 (Homo sapiens), P49146; AID 793, 2007; in the data active = inhibition above about 17%;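 note: 0% = vehicle with agonist challenge and 100% = reference antagonist with challenge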
NPY-Y1 antag – NPY-Y1 receptor antagonists, primary screen, cell-based | Neuropeptide Y receptor type 1 (Homo sapiens), P25929 | hit rate 1% among 200,000 | inhibition, % at 3.6 µM | HEK293-CNG Y1 cells, membrane potential fluorescence; NPY at EC95, then isoproterenol;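 active = inhibition above the campaign mean inhibition of all tested compounds plus 3 SD, cut at about 20% in these data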;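 note: 0% = DMSO wells given NPY plus isoproterenol and 100% = isoproterenol alone without NPY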
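Material: HEK293 Y1/CNG channel cell line; also added: NPY (25 nM), isoproterenol (1 µM), Ro 20-1724 (25 µM); doses: one concentration, 3.6 µM, in 0.4% DMSO; schedule: compound incubation 1 h at room temperature, readout 45 min post-stimulation; technique: membrane potential fluorescence; measure: fluorescence ratio normalized to % inhibition between controls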
NPY-Y2 confirm – NPY-Y2 potentiators or agonists, confirmation, cell-based; shares compounds with NPY2 pot ag; cell-based NPY-Y2 potentiator/agonist assay; activation, % at 3.6 µM; hit rate 20% among 450; in the data active = activation above about 33%
NPY-Y1 counter – NPY-Y1 potentiators or agonists, counter-screen for NPY-Y2 potentiator project, cell-based, fluorescence. shares compounds with NPY2 pot ag. Y1 HEK293-CNG cells, membrane potential fluorescence. activation, % at 3.6 µM. hit rate 20% among 450. AID 1651, 2009; in the data active = activation above about 45%;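 note: cells stimulated with submaximal NPY then isoproterenol with phosphodiesterase inhibitor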
NPY-Y1 ag 2 – NPY-Y1 direct agonists, selectivity assay for NPY-Y2 potentiator project, cell-based, fluorescence | shares compounds with NPY2 pot ag | HEK293 Y1-CNGC, membrane potential fluorescence, agonism | activation, % at 3.6 µM | hit rate 37% among 450 | AID 1702, 2009;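 active = activation above the mean of DMSO-only control wells plus 3 SD, cut at about 18% in these data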;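 note: cells stimulated with 1 µM isoproterenol plus the PDE inhibitor Ro 20-1724; 0% = isoproterenol with DMSO and no NPY and 100% = 40 nM NPY; Y1 agonists lower the membrane potential dye signal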
CNGC inhibitor – CNGC cAMP sensor activity inhibitors, counter-screen for NPY-Y2 potentiator project, cell-based, HEK293-CNG parental, membrane potential fluorescence; hit rate 32% among 450; isoproterenol cAMP; shares compounds with NPY2 pot ag; inhibition, % at 3.6 µM;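 active = inhibition above the control-well mean plus 3 SD of those wells, cut at about 22% in these data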;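 note: 0% = DMSO with isoproterenol and 100% = DMSO without isoproterenol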
NPY-Y2 ag 2 – NPY-Y2 direct agonists, counter-screen for NPY-Y2 potentiator project, cell-based, fluorescence; activation, % at 3.6 µM; HEK293 Y2/CNGC cells, membrane potential fluorescence, agonist mode; hit rate 56% among 450; shares compounds with NPY2 pot ag;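 active = activation above the mean of solvent-only control wells plus 3 SD, cut at about 10% in these data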;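 note: cells stimulated by isoproterenol with no NPY added so direct agonism is tested; 0% = DMSO with isoproterenol alone and 100% = NPY at EC100 plus isoproterenol; agonism lowers probe fluorescence through less cAMP and CNG channel opening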
* = called active by the depositor; . = no result shown. Only some compounds are listed: those with a hit (about 1.9% of all), similar ones and a draw of the others.

SMILES | NPY1 pot ag | NPY2 pot ag | NPY Y2 blocker | NPY-Y1 antag | NPY-Y2 confirm | NPY-Y1 counter | NPY-Y1 ag 2 | CNGC inhibitor | NPY-Y2 ag 2
COc1ccc(NS(=O)(=O)c2cn(C)c(=O)n(C)c2=O)cc1 | 13 | 13 | . | . | . | . | . | . | .
N#Cc1cnn(-c2ccccc2)c1NC(=O)CN1CCN(c2ccccc2)CC1 | 9 | 10 | . | . | . | . | . | . | .
S=C1NCN(CCc2ccccc2)CN1 | 6 | 73* | . | . | -1 | -3 | -5 | 3 | 5
COC(=O)CN1C(=S)N(c2ccc(F)cc2)C(=O)C1CC(=O)Nc1ccc(F)cc1 (centres undefined) | 11 | 26 | . | . | . | . | . | . | .
O=Nc1c(O)n(Cc2c(Cl)cccc2Cl)c2ccccc12 | 24 | 34* | 6 | -4 | 8 | 2 | 14 | -16 | 5
CC(=O)Nc1ccc(S(=O)(=O)NCCSCc2cccc(Cl)c2)cc1 | 11 | 7 | 5 | -9 | . | . | . | . | .
COC(=O)c1[nH]c2ccc(Br)cc2c1NC(=O)CN1CCN(C2CCCCC2)CC1 | 30 | 33* | 13 | 6 | 43* | 57* | 28* | 49* | 33*
Oc1ccccc1OCc1nc2ccccc2s1 | -20 | -3 | 2 | 1 | . | . | . | . | .
COc1ccc(OC)c(C2=Nn3c(nnc3C3CCCCC3)SC2)c1 | -34 | -5 | 4 | 4 | . | . | . | . | .
O=C(Cn1cc(Cl)ccc1=O)c1ccc(Cl)cc1 | 8 | -13 | 3 | 7 | . | . | . | . | .
CC(=O)NNC(=O)CCC(=O)Nc1ccccc1 | -1 | 0 | 3 | -1 | . | . | . | . | .
CCOC(=O)C1(CCOc2ccccc2)CCN(Cc2ccncc2)CC1 | 6 | 3 | . | 1 | . | . | . | . | .
COc1cccc(C(=O)Nc2ccccc2F)c1 | 16 | 30* | . | 4 | -3 | -5 | 5 | 3 | -4
Cc1nc(-c2cn[nH]c2)c2cc(C)oc2n1 | 11 | 107* | -2 | -1 | -8 | 0 | -12 | 3 | -10
CN1CCCN(C(=O)c2cc(-c3cccc4ccccc34)nc3ccccc23)CC1 | -6 | -12 | . | . | . | . | . | . | .
CCOC(=O)c1sc(N(C)C(C)=O)nc1C | 9 | 7 | 1 | 2 | . | . | . | . | .
O=C(O)c1ccccc1C(=O)Nc1ccccc1 | 10 | 13 | 2 | -1 | . | . | . | . | .
COc1ccccc1CNC(=O)C1(NC(=O)Nc2ccc(C)cc2)CCCCC1 | 5 | -21 | . | 1 | . | . | . | . | .
COC(=O)COc1ccc2c(-c3cccc([N+](=O)[O-])c3)cc(=O)oc2c1 | 8 | -6 | 1 | 0 | . | . | . | . | .
Fc1ccc(NC(=S)NCc2cccs2)cc1 | -12 | -7 | 2 | 4 | . | . | . | . | .
CC1=NC(=O)C(N=Nc2ccccc2C(=O)O)N1c1ccccc1 (centres undefined) | 30 | 30* | . | -4 | 21 | 29 | 10 | -1 | 15*
CCN1C(=O)/C(=C2/C=Cc3ccccc3N2CC)SC1=S | 35 | 33* | . | -6 | 39* | 48* | 43* | 36* | 48*
CN(C)c1cccc2c1C(=O)c1ccccc1C2=O | 17 | 33* | -6 | -5 | 34* | 42 | 26* | 26* | 29*
N#C/C(=N/Nc1ccc(OC(F)(F)F)cc1)C(N)=S | 27 | 46* | . | . | 13 | 1 | -10 | -2 | 23*
COc1ccc(-n2nnnc2SCC(=O)NCCc2ccccc2)cc1OC | 14 | 56* | . | 3 | -2 | -4 | -1 | 5 | 17*
SMILES | NPY1 pot ag | NPY2 pot ag | NPY Y2 blocker | NPY-Y1 antag | NPY-Y2 confirm | NPY-Y1 counter | NPY-Y1 ag 2 | CNGC inhibitor | NPY-Y2 ag 2
OCCN(CCO)c1ccc(C(c2ccccc2Cl)c2ccc(N(CCO)CCO)cc2Cl)c(Cl)c1 | 39 | 34* | -3 | -9 | 35* | 47* | 31* | 37* | 39*
O=c1[nH]c(/C=C/c2cccnc2)c([N+](=O)[O-])c(=O)[nH]1 | 16 | 26 | . | -8 | . | . | . | . | .
O=C(CSc1nc2ccc(Nc3nc(N4CCCC4)nc(N4CCCC4)n3)cc2s1)NCc1ccco1 | -14 | -3 | . | . | . | . | . | . | .
CC(C)C(c1nnnn1C1CCCCC1)N1CCc2ccccc21 (centres undefined) | 2 | 59* | 8 | 9 | -2 | -2 | 10 | -4 | 7
N#Cc1ccc[n+](CC(=O)c2ccc(NC(=O)c3ccccc3)cc2)c1 | 10 | -8 | . | . | . | . | . | . | .
C#CCNC(=O)C1=C[C@H](c2ccc3c(c2)OCO3)[C@@H](CCCO)[C@H](OCC)O1 | -5 | -13 | . | -1 | . | . | . | . | .
O=C(Cn1cnc2c(nnn2Cc2ccc(F)cc2)c1=O)OCc1ccccc1 | -2 | 11 | 4 | -3 | . | . | . | . | .
COc1ccc(N2CCCC2=N)c(OC)c1 | 9 | 1 | . | . | . | . | . | . | .
NC(=O)C1CCN(CC(=O)Nc2cccc(C(=O)Nc3cccc(C(F)(F)F)c3)c2)CC1 | 33 | 41* | -1 | 0 | 0 | -2 | -8 | -2 | -10
Cc1cc(C)cc(NC(=S)N2CCC(N(C)CC3CCCO3)CC2)c1 (centres undefined) | 12 | 31* | . | -2 | 7 | 3 | -3 | 5 | 10
CC(=O)SCCC(=O)Nc1ccccc1 | 26 | 44* | -7 | -16 | 32 | 41 | 52* | 37* | 47*
CN(C)c1ccc(NC(=O)CSc2nc3ccccc3c(=O)n2C2CCCCC2)cc1 | 16 | -5 | -5 | -10 | . | . | . | . | .
CC(=O)Nc1ccc(S(=O)(=O)NCCSCc2c(Cl)cccc2Cl)cc1 | 3 | 36* | 0 | -3 | -1 | -4 | -11 | -4 | -3
O=C(Cc1ccc(Cl)cc1)Nc1ccccc1N1CCOCC1 | -13 | -4 | -1 | 3 | . | . | . | . | .
Cc1nn(-c2ccccc2)nc1C(=O)c1c(C)[nH]n(-c2ccccc2)c1=O | -22 | 65* | . | . | -20 | -13 | -6 | -13 | -5
CCc1nc(NCC(C)C)c(C#N)c2c1COC(C)(C)C2 | -8 | 38* | -1 | -2 | -6 | -8 | -26 | -14 | -13
CCS(=O)(=O)N1Cc2ccccc2CC1C(=O)Nc1ncc(C)s1 (centres undefined) | -23 | -3 | . | 1 | . | . | . | . | .

Assay outcomes from PubChem BioAssay.
